Measured values taken from ChEMBL document CHEMBL1129246, “Cardiovascular characterization of pyrrolo[2,1-d][1,5]benzothiazepine derivatives binding selectively to the peripheral-type benzodiazepine receptor (PBR): from dual PBR affinity and calcium antagonist activity to novel and selective calcium entry blockers” (J Med Chem, 1996).
Blank lines part the entries; values can stand above or below the compound they belong to.

How the values were obtained:
Translocator protein [1] = target: T1, Translocator protein (Rattus norvegicus, UniProt P16257); experiment: Ability to inhibit [3H]-PK 11195 binding to peripheral-type benzodiazepine receptor(PBR) in rat cerebral cortex homogenate; Not active; type: tissue-based
Cavia porcellus [2] = species: Cavia porcellus; experiment: Activity of chronotropic negative potency on guinea pig spontaneously beating right atrium; type: functional, Cardiac atrium
Procedure, shortened: (§1)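 Guinea pig atria (300–400 g, either sex) in oxygenated Tyrode at 35 °C, pH 7.4. Right atria beat spontaneously; left atria paced at 1 Hz. Isometric force recorded after 45–60 min stabilisation. Cumulative concentrations 0.1–50 μmol/L in DMSO (bath ≤0.3%). Potency from log concentration–response curves by probit analysis, n = 6–8.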

Cavia porcellus [3] = species: Cavia porcellus; experiment: Percent decrease of negative inotropic activity on isolated guinea pig left atrium at 5*10e-5 M; type: functional, Cardiac atrium; procedure, shortened: as §1
Cavia porcellus [4] = species: Cavia porcellus; experiment: [Ca2+] antagonistic activity on K+ depolarized guinea pig aortic strips (at 5(10e-5) M).; type: functional, Aorta
Procedure, shortened: (§2)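 Guinea pig aortic strips under 1 g resting force, equilibrated 1 h in PSS, then contracted with 80 mmol/L KCl. At plateau (~30 min), compounds in DMSO added cumulatively at 0.1–50 μmol/L and relaxation recorded.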

[5] = target: T2, Voltage-dependent L-type calcium channel subunit alpha-1C (Rattus norvegicus, UniProt P22002); experiment: Ability to inhibit [3H]nitrendipine binding to the L-type calcium channel receptor(CCR) in rat heart homogenate.; type: tissue-based
Procedure, shortened: (§3)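 Rat hearts perfused through the aorta with ice-cold saline, then homogenised in 50 mM Na-HEPES pH 7.4, filtered through cheesecloth and washed five times. Incubated 90 min at 0 °C in the dark with 3×10^-10 M [3H]nitrendipine; compounds in 5% DMSO. IC50 by log-probit analysis of six displacer concentrations in triplicate.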

[6] = target: T3, Voltage-gated L-type calcium channel (Rattus norvegicus, UniProt P22002+Q02485+P27732); experiment: (§4) Inhibition of [3H]nitrendipine binding to L-type calcium channel receptor(CCR) in rat cerebral cortex homogenate; type: tissue-based
Procedure, shortened: (§5)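 Male Sprague–Dawley rat cortex homogenised in 50 mM Na-HEPES pH 7.4, washed five times, pellet stored at -70 °C. Incubated 90 min at 0 °C in the dark with 3×10^-10 M [3H]nitrendipine; compounds dissolved in 5% DMSO. Filtration, scintillation counting. IC50 by log-probit analysis of six displacer concentrations in triplicate. Ki by Prusoff's equation using Kd 0.25 nM.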

[7] = target: T3, Voltage-gated L-type calcium channel; experiment: Ability to inhibit [3H]nitrendipine binding to the calcium channel receptor(CCR) in rat cerebral cortex homogenate.; type: tissue-based
Cavia porcellus [8] = species: Cavia porcellus; experiment: [Ca2+] antagonistic activity on K+ depolarized guinea pig aortic strips (at 5(10e-5) M); type: functional, Aorta; procedure, shortened: as §2
Translocator protein [9] = target: T1, Translocator protein; experiment: Ability to inhibit [3H]-PK 11195 binding to peripheral-type benzodiazepine receptor(PBR) in rat cerebral cortex homogenate.; type: tissue-based
[10] = target: T2, Voltage-dependent L-type calcium channel subunit alpha-1C; experiment: Ability to inhibit [3H]nitrendipine binding to the L-type calcium channel receptor(CCR) in rat heart homogenate; type: tissue-based
Procedure, shortened: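 Rat heart perfused via aorta with ice-cold saline, homogenized in 50 mM Na-HEPES pH 7.4, filtered through cheesecloth, washed five times at 48000g, and stored at -70 °C. Homogenate incubated 90 min at 0 °C in the dark with 3×10^-10 M [3H]nitrendipine; compounds in 5% DMSO. Bound counts taken after filtration. IC50 by log-probit from six concentrations in triplicate.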

Cavia porcellus [11] = species: Cavia porcellus; experiment: Activity of inotropic negative potency on stimulated guinea pig left atrium; type: functional; settings: Cardiac atrium, read-out: ED50 (the source's name); procedure, shortened: as §1
Cavia porcellus [12] = species: Cavia porcellus; experiment: Percent decrease of negative inotropic activity on isolated guinea pig left atrium at 1*10e-5 M; type: functional, Cardiac atrium; procedure, shortened: as §1
[13] = target: T3, Voltage-gated L-type calcium channel; experiment: as §4; type: tissue-based; remark: listed apart in the source
Procedure, shortened: as §5, with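 “triplicate.” for “triplicate. Ki by Prusoff's equation using Kd 0.25 nM.”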

Cavia porcellus [14] = species: Cavia porcellus; experiment: Percent decrease of negative chronotropic activity on isolated guinea pig spontaneously beating right atrium at 1*10e-4 M; type: functional, Cardiac atrium
Cavia porcellus [15] = species: Cavia porcellus; experiment: IC50 activity of [Ca2+] antagonistic potency on K+ depolarized guinea pig aortic strips; type: functional; settings: Aorta; procedure, shortened: as §2
Cavia porcellus [16] = species: Cavia porcellus; experiment: Percent decrease of negative chronotropic activity on isolated guinea pig spontaneously beating right atrium at 1*10e-5 M; type: functional, Cardiac atrium; procedure, shortened: as §1
Cavia porcellus [17] = species: Cavia porcellus; experiment: Activity of chronotropic negative potency on guinea pig spontaneously beating right atrium.; type: functional, Cardiac atrium; procedure, shortened: as §1
[18] = target: T2, Voltage-dependent L-type calcium channel subunit alpha-1C; experiment: Ability to inhibit [3H]nitrendipine binding to the L-type calcium channel receptor(CCR) in rat heart homogenate; Not active; type: tissue-based; procedure, shortened: as §3
Cavia porcellus [19] = species: Cavia porcellus; experiment: [Ca2+] antagonistic activity on K+ depolarized guinea pig aortic strips at 5*10e-5 M; type: functional, Aorta; procedure, shortened: as §2
[20] = target: T3, Voltage-gated L-type calcium channel; experiment: Ability to inhibit [3H]nitrendipine binding to the calcium channel receptor(CCR) in rat cerebral cortex homogenate; Not active; type: tissue-based; procedure, shortened: as §5
Cavia porcellus [21] = species: Cavia porcellus; experiment: Percent decrease of negative chronotropic activity on isolated guinea pig spontaneously beating right atrium at 1*10e-6 M; type: functional, Cardiac atrium; procedure, shortened: as §1
Cavia porcellus [22] = species: Cavia porcellus; experiment: Activity of inotropic negative potency on stimulated guinea pig left atrium.; type: functional; settings: Cardiac atrium, read-out: ED50 (the source's name)
Procedure, shortened: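 Isolated left atria from guinea pigs (300–400 g, either sex), Tyrode PSS gassed with 95% O2–5% CO2, 35 °C, pH 7.4, driven at 1 Hz by rectangular pulses; isometric force recorded after 45–60 min stabilization.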

Cavia porcellus [23] = species: Cavia porcellus; experiment: [Ca2+] antagonistic activity on K+ depolarized guinea pig aortic strips at 10e-4 M; type: functional; settings: Aorta

SMILES: COc1ccc(C2=C(OC(=O)c3cc(OC)c(OC)c(OC)c3)c3cccn3-c3cc(C(F)(F)F)ccc3S2)cc1
- IC50 (Translocator protein [1]): Not Active

SMILES: COc1ccc(C2Sc3ccccc3-n3c(CN(C)C)ccc32)cc1 (stereo unspecified)
- Inhibition (Cavia porcellus [8]): 10%
- IC50 (Translocator protein [9]; read-out: IC50): > 2000 nM
- IC50 [10]: 17 nM
- EC50 (Cavia porcellus [11]): 810 nM
- Decrease (Cavia porcellus [12]): 75%
- Ki [13]: 0.19 nM
- Decrease (Cavia porcellus [14]): 30%

SMILES: CCCC(=O)OC1=C(c2ccccc2)Sc2ccccc2-n2cccc21
- IC50 [7]: 4.88 nM

SMILES: COc1ccc(C2=C(OC(=O)c3cc(OC)c(OC)c(OC)c3)c3cccn3-c3ccccc3S2)cc1
- IC50 (Translocator protein [1]): Not Active

SMILES: COc1ccc(C2=C(OC(=O)c3cc(OC)c(OC)c(OC)c3)c3cccn3-c3cc(Cl)ccc3S2)cc1
- IC50 (Translocator protein [9]): Not Active

SMILES: COc1ccc(C2=C(OC(C)=O)c3cccn3-c3cc(Cl)ccc3S2)cc1
- IC50 [7]: 132 nM

SMILES: CC(=O)OC1=C(c2ccccc2)Sc2ccc(Cl)cc2-n2cccc21
- IC50 (Translocator protein [9]; read-out: IC50): 560 nM
- IC50 [7]: 150 nM

SMILES: CC(=O)OC1=C(c2ccccc2)Sc2ccccc2-n2cccc21
- IC50 [7]: 6 nM
- IC50 [5]: 220 nM

SMILES: COc1ccc(C2=C(OC(=O)N(C)C)c3cccn3-c3ccccc3S2)cc1
- IC50 [18]: Not Active
- IC50 [7]: 420 nM

SMILES: COc1ccc(C2=C(OC(C)=O)c3cccn3-c3ccccc3S2)cc1
- Decrease (Cavia porcellus [3]): 86%
- EC50 (Cavia porcellus [11]): 310 nM
- IC50 [7]: 0.13 nM
- Decrease (Cavia porcellus [16]): 26%
- Inhibition (Cavia porcellus [19]): 27%
- IC50 [5]: 340 nM

SMILES: COc1ccc(C2=C(OC(C)=O)c3cccn3-c3cc(C(F)(F)F)ccc3S2)cc1
- IC50 [7]: > 2000 nM
- IC50 (Translocator protein [1]): Not Active

SMILES: CCCC(=O)OC1=C(c2ccc(OC)cc2)Sc2ccccc2-n2cccc21
- IC50 [7]: 16 nM
- IC50 [5]: 150 nM

SMILES: CCCCC(=O)OC1=C(c2ccccc2)Sc2ccccc2-n2cccc21
- IC50 [5]: 610 nM

SMILES: COc1ccc(C2=C(OC(C)=O)c3ccc(CN(C)C)n3-c3cc(Cl)ccc3S2)cc1
- IC50 (Translocator protein [9]; read-out: IC50): > 2000 nM

SMILES: CC(=O)OC1=C(c2ccccc2)Sc2ccccc2-n2c(CN(C)C)ccc21
- IC50 (Translocator protein [9]; read-out: IC50): > 2000 nM

SMILES: COc1ccc([C@@H]2Sc3ccccc3N(CCN(C)C)C(=O)[C@@H]2OC(C)=O)cc1 [DILTIAZEM]
- ED30 (Cavia porcellus [17]): 70 nM
- Decrease (Cavia porcellus [21]): 94%
- Decrease (Cavia porcellus [12]): 78%
- EC50 (Cavia porcellus [22]): 790 nM
- inhibition at 100 µM (Cavia porcellus [23]): 88%

Now from value to compound, other results behind:

- IC50 [5]: 12 nM
- Ki [6]: 13 nM
SMILES: CC(=O)O[C@@H]1c2ccc(CN(C)C)n2-c2cccc(Cl)c2S[C@@H]1c1ccccc1
- ED30 (Cavia porcellus [2]): 850 nM
- Decrease (Cavia porcellus [3]): 41%
- Inhibition (Cavia porcellus [4]): 32%

- IC50 [7]: 5200 nM
SMILES: CC(=O)O[C@@H]1c2ccc(CN(C)C)n2-c2ccccc2S[C@@H]1c1ccccc1

- IC50 (Cavia porcellus [15]): 4450 nM
- EC50 (Cavia porcellus [11]): 710 nM
- IC50 [7]: 136 nM
SMILES: COc1ccc([C@H]2Sc3ccccc3-n3c(CN(C)C)ccc3[C@H]2OC(C)=O)cc1
- Inhibition (Cavia porcellus [8]): 56%
- ED30 (Cavia porcellus [2]): 1500 nM
- Decrease (Cavia porcellus [3]): 87%
- Decrease (Cavia porcellus [16]): 90%

- EC50 (Cavia porcellus [11]): 660 nM
- IC50 [7]: 3.3 nM
- Ki [6]: 1.5 nM
SMILES: COc1ccc([C@H]2Sc3ccc(Cl)cc3-n3c(CN(C)C)ccc3[C@H]2OC(C)=O)cc1
- ED30 (Cavia porcellus [17]): 880 nM
- Decrease (Cavia porcellus [3]): 83%
- Decrease (Cavia porcellus [16]): 61%
- Inhibition (Cavia porcellus [4]): 40%

- IC50 (Translocator protein [9]; read-out: IC50): > 2000 nM
- IC50 [7]: 960 nM
SMILES: CC(=O)OC1=C(c2ccccc2)Sc2ccc(Cl)cc2-n2c(CN(C)C)ccc21

- IC50 [7]: 300 nM
SMILES: CC(=O)O[C@@H]1c2ccc(CN(C)C)n2-c2cc(C(F)(F)F)ccc2S[C@@H]1c1ccccc1

- IC50 [18]: Not Active
- IC50 [20]: 1230 nM
SMILES: CC(=O)O[C@@H]1c2ccc(CN(C)C)n2-c2cc(Cl)ccc2S[C@@H]1c1ccccc1
